Reference: paper PMC4428392 (Anti-Cancer Agents in Medicinal Chemistry, 2014)
Several values for one entry are separate records, joined by “and”; a condition that tells them apart may be missing. Identical values can stand only once. Like-named read-outs stand apart in the source and are kept apart here.

Legend:
HCT-116 = test: MTT cytotoxicity assay in normoxia and hypoxia, HCT-116; assay type: cell-based, Human; conditions: for IC50: Homo sapiens
Summary of the method: (§1)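 MCF-7 and HCT-116 were grown in DMEM; NCI-H460 in RPMI 1640 plus 10 mM HEPES; all media had 10% FBS, pyruvate and 1.5 g/L bicarbonate. Cells were seeded at 20000/well and grown 24 h at 20% O2, 5% CO2, 37 °C. Serial compound concentrations were then given for 24 h in normoxia, or for 6 h hypoxia (3% O2) followed by 18 h normoxia. MTT was read at 545 nm. IC50 came from linear regression of % inhibition versus log concentration, and HCR = IC50 normoxia/IC50 hypoxia.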

MCF-7 = test: MTT cytotoxicity assay in normoxia and hypoxia, MCF-7; assay type: cell-based, Human
Summary of the method: as §1

γ-H2AX in HCT-116 cells = test: Level of γ-H2AX by flow cytometry; assay type: cell-based, Human; conditions: 30 µM, 24 h
HCT-116 cells [1] = test: Cell cycle assay by flow cytometry; assay type: cell-based, Human; conditions: 24 h
HCT-116 cells [2] = test: ROS analysis by flow cytometry; assay type: cell-based, Human
Summary of the method: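 HCT-116 cells were treated with test compound at 15 or 30 µM in normoxia or hypoxia (24 h per methods; legend states 18 h). They were stained with CM-H2DCFDA for 45 min, collected, and analysed on a FACSCalibur flow cytometer. Fluorescence was normalised to solvent control; mean ± SEM, n=3.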

[3] = system: cleaved PARP in HCT-116 cells; test: Level of cleaved PARP by flow cytometry; assay type: cell-based, Human; conditions: HCT-116, hypoxia, 30 µM, 24 h
[4] = system: γ-H2AX and cleaved PARP in HCT-116 cells; test: Dual-parameter γ-H2AX and cleaved PARP flow cytometry; assay type: cell-based, Human; conditions: 30 µM, 24 h
[5] = system: caspase 3/7 in HCT-116 cells; test: Caspase 3/7 activity; assay type: cell-based, Human; conditions: 30 µM, 24 h
Summary of the method: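 HCT-116 cells were exposed to test compound at 30 µM for 24 h in normoxia or hypoxia. Cells were harvested, washed in PBS, centrifuged (350 g, 5 min) and stained with a FAM-FLICA caspase-3/7 inhibitor kit. Active caspase 3/7 was measured by flow cytometry. Data are mean ± SEM, n=3, compared with solvent control by one-way ANOVA with Tukey post hoc test.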

NCI-H460 = test: MTT cytotoxicity assay in normoxia and hypoxia, NCI-H460; assay type: cell-based, Human; conditions: Homo sapiens
Summary of the method: as §1

[6] = Partition coefficient octanol/aqueous buffer pH 7.4 by HPLC; assay type: physicochemical; conditions: octanol/phosphate buffer pH 7.4, HPLC
Summary of the method: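 Octanol/phosphate buffer (pH 7.4) distribution was determined by HPLC at the compound retention time. Conditions: RP-18E column (4.6 × 150 mm, 5 µm) at 25 °C; isocratic water:acetonitrile 70:30 with 0.7% acetic acid at 0.5 mL/min; UV detection at 285 nm. Samples were dissolved in DMSO or methanol.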

Nc1n[n+]([O-])c2ccccc2[n+]1[O-] [TPZ, 3-amino-1,2,4-benzotriazine-1,4-dioxide, reference compound]
HCR = hypoxic cytotoxicity ratio IC50 (aerobic)/IC50 (hypoxic) (HCT-116; HCT-116): 2.6 | IC50 (HCT-116; HCT-116, 24 h, read-out: Cytotoxicity (IC50) HCT-116 N): 89.1 ± 14.5 µM | IC50 (HCT-116; HCT-116, read-out: Cytotoxicity (IC50) HCT-116 H): 34.8 ± 8.3 µM | IC50 (HCT-116; HCT-116, read-out: Cytotoxicity (IC50), cell kill under hypoxia): 34.8 µM | HCR = IC50 (aerobic)/IC50 (hypoxia) (MCF-7): 6.3 | expression of γ-H2AX (γ-H2AX in HCT-116 cells; HCT-116, hypoxia, solvent control 4%): around 30% | effect on expression of γ-H2AX (γ-H2AX in HCT-116 cells; HCT-116, normoxia): no significant effect | G1 (%) (HCT-116 cells [1]; HCT-116, hypoxia, 15 µM): 22.5±9.4% | G2/M (%) (HCT-116 cells [1]; HCT-116, hypoxia, 15 µM): 35.2% and 35.2±4.9% | S (%) (HCT-116 cells [1]; HCT-116, hypoxia, 15 µM): 34.7±6.0% | Sub-G1 (%) (HCT-116 cells [1]; HCT-116, hypoxia, 15 µM): 7.3% and 7.3±2.7% | G1 (%) (HCT-116 cells [1]; HCT-116, hypoxia, 30 µM): 26.3±5.5% | G2/M (%) (HCT-116 cells [1]; HCT-116, hypoxia, 30 µM): 27.3% and 27.3±1.3% | S (%) (HCT-116 cells [1]; HCT-116, hypoxia, 30 µM): 29.6±4.7% | Sub-G1 (%) (HCT-116 cells [1]; HCT-116, hypoxia, 30 µM): 16.5% and 16.5±1.2% | G1 (%) (HCT-116 cells [1]; HCT-116, normoxia, 15 µM): 41.9±1.7% | G2/M (%) (HCT-116 cells [1]; HCT-116, normoxia, 15 µM): 33.1% and 33.1±3.7% | S (%) (HCT-116 cells [1]; HCT-116, normoxia, 15 µM): 21.9±2.4% | G1 (%) (HCT-116 cells [1]; HCT-116, normoxia, 30 µM): 35.3% and 35.3±1.4% | G2/M (%) (HCT-116 cells [1]; HCT-116, normoxia, 30 µM): 39.1% and 39.1±4.0% | S (%) (HCT-116 cells [1]; HCT-116, normoxia, 30 µM): 22.1±2.9% | Sub-G1 (%) (HCT-116 cells [1]; HCT-116, normoxia, 30 µM): 3.2±0.5% | increase of ROS relative to control medium (HCT-116 cells [2]; HCT-116, hypoxia, 15 µM): 6 fold | increase of ROS relative to control medium (HCT-116 cells [2]; HCT-116, hypoxia, 30 µM): 10.5 fold | increase of ROS relative to control medium (HCT-116 cells [2]; HCT-116, normoxia, 15 µM): 1.5 fold | increase of ROS relative to control medium (HCT-116 cells [2]; HCT-116, normoxia, 30 µM): 2 fold | cleaved PARP [3]: approximately 10% | cells expressing both γ-H2AX and cleaved PARP (upper right quadrant) ([4]; HCT-116, hypoxia): 1.9% | cells expressing both γ-H2AX and cleaved PARP (upper right quadrant) ([4]; HCT-116, normoxia): 0.1% | level of active caspase 3/7 ([5]; HCT-116, hypoxia, solvent control 7%): about 41% | effect on level of active caspase 3/7 ([5]; HCT-116, normoxia): no apparent effect | IC50 (NCI-H460; NCI-H460, 24 h, read-out: Cytotoxicity (IC50) NCI-H460 N): 85 ± 9.7 µM | IC50 (NCI-H460; NCI-H460, read-out: Cytotoxicity (IC50) NCI-H460 H): 32.9 ± 2.1 µM | Log P7.4 [6]: -0.42
